# Screening results from PubChem BioAssay.
# KCNK9 inh: inhibitors of human KCNK9 two-pore domain potassium channel | Q9NPC2 | HEK293 KCNK9, FluxOR thallium flux fluorescence; active compounds read low | actives 1.2% (n = 310,000) | B-score at 10 µM;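 active means ratio B-score over 3 SD below the library mean, with starting fluorescence within 5 SD of its mean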;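 further: negative B-score means less thallium flux so channel inhibition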
# Target sequence (Q9NPC2 whole entry, looked up, the tested form may be a part): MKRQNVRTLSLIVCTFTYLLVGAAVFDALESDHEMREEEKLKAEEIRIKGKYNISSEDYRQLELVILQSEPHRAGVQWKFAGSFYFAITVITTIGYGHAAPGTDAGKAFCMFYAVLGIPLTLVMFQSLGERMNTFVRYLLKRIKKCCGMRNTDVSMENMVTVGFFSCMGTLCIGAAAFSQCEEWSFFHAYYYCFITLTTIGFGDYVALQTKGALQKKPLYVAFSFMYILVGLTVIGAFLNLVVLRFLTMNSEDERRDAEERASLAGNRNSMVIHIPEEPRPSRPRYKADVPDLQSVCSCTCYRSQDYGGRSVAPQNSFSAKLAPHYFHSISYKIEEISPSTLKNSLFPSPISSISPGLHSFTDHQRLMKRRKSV
# KCNQ1 block: inhibitors of human KCNQ1 potassium channel; P51787; CHO-K1 KCNQ1, FluxOR thallium flux fluorescence; active compounds read high; AID 2642; actives 1.3% (n = 310,000); B-score at 10 µM;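 active means compounds whose thallium flux B-score, printed positive for inhibition, exceeds three library SD while starting fluorescence stays within three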;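 further: channel opened by potassium depolarization with thallium stimulus after 20 min compound exposure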
# hERG protect: compounds protecting human hERG from proarrhythmic drug block. Q12809. CHO-hERG, FluxOR thallium flux, dofetilide IC70 present. activation (rescue from dofetilide block), less the hit threshold, % at 10 µM. actives 0.51% (n = 310,000). AID 1511;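 active means activation above the mean of controls blocked by dofetilide plus 5 SD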;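 further: thallium influx through hERG after potassium depolarization seen as dye fluorescence rise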
# KCNK3 inh: human KCNK3 channel inhibition, primary screen; O14649; CHO-KCNK3 thallium flux, FluxOR fluorescence; active compounds read low; B-score at 10 µM; actives 0.84% (n = 340,000);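 active means B-score under library mean minus 4 SD, starting fluorescence ratio at most library mean plus 5 SD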;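 further: more negative B-score means stronger inhibition of thallium flux through KCNK3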
# KCNQ1 act: potentiators or activators of human KCNQ1 potassium channel; CHO-K1 KCNQ1, thallium flux FluxOR fluorescence; active compounds read high; B-score at 10 µM; actives 0.35% (n = 310,000); AID 2648;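 active means fluorescence ratio B-score, a plate-corrected score, at least three library SD, with initial intensity B-score within 5 SD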
#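 Test system: CHO-K1 cells stably expressing KCNQ1 / Medium: assay buffer / Also added: depolarizing K+/Tl+ stimulus, K2SO4 and Tl2SO4 each 12.5 mM in 5x stock / Incubation: 90 min dye loading and 20 min compound exposure, both at room temperature / Signal: thallium influx via FluxOR fluorescence, kinetic imaging / Evaluation: B score of baseline-normalized fluorescence ratio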
# KCNQ1 inh valid: reconfirmed blocker of the human KCNQ1 potassium channel. shares compounds with KCNQ1 block. actives 93% (n = 1,600). AID 588353. KCNQ1 cell line, FluxOR thallium flux fluorescence. inhibition, % at 10 µM;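 active means primary screen active, with duplicate mean exceeding buffer control mean plus 3 SD of buffer wells, cut at about 28% in these data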
# CHO KCNQ1 ctr: KCNQ1 inhibitor counter-screen hit in parental CHO cells; fluorescence ratio (Tl flux) at 10 µM; actives 21% (n = 1,600); parental CHO-K1, FluxOR thallium flux fluorescence ratio; active compounds read low; zero means no signal rise above baseline; shares compounds with KCNQ1 block; AID 588366;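 active means mean of duplicate thallium-flux fluorescence ratios in parental host cells more than 5 SD below the buffer control mean, cut at about 0.38 in these data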;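 further: ratio is peak minus minimum fluorescence divided by baseline fluorescence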
# KCNQ1 APC inh: human KCNQ1 inhibition validated by electrophysiology. shares compounds with KCNQ1 block. KCNQ1-CHO cells, automated patch clamp current. calls only at 10 µM. actives 20% (n = 490). AID 624120;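 active means KCNQ1 current drop exceeding 3 SD of negative control wells, seen in both duplicate runs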;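 further: steady state current during a 2 s step from -80 to +40 mV; negative values mean current inhibition and positive values mean potentiation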
# KCNQ2 inh: KCNQ1 inhibitor that also blocks rat KCNQ2 channel | inhibition, % at 10 µM | shares compounds with KCNQ1 block | actives 71% (n = 1,600) | AID 651746 | KCNQ2 cells, FluxOR thallium flux fluorescence;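 active means mean percent inhibition of the KCNQ2 thallium signal more than 5 SD above the buffer-only control wells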;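 further: KCNQ2 expressed in CHO cells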
# KCNQ1 KCNE1 spec: KCNQ1 inhibitor that also blocks human KCNQ1/KCNE1 channel; actives 77% (n = 1,600); shares compounds with KCNQ1 block; inhibition, % at 10 µM; KCNQ1/KCNE1 cells, FluxOR thallium flux fluorescence;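 active means mean percent inhibition of duplicate wells above the buffer-only control mean plus 3 SD of those controls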
# Numbers stand for hits; - = inactive; . = no result shown; + = active, no number. Shown are actives, neighbours in structure and some others; about 3.1% of the full set was active somewhere.
SMILES,KCNK9 inh,KCNQ1 block,hERG protect,KCNK3 inh,KCNQ1 act,KCNQ1 inh valid,CHO KCNQ1 ctr,KCNQ2 inh,KCNQ1 KCNE1 spec,others
COc1ccc(NC(=O)CN2CCN(c3ccccn3)CC2)cc1Cl,-,-,-,-,-,.,.,.,.,
NS(=O)(=O)c1cccc(NC(=O)Nc2ccc(Cl)cc2)c1,-,8,-,-,-,137,-,101%,108%,KCNQ1 APC inh=-
CC(=O)c1ccc(NC(=S)NC(C)CCc2ccccc2)cc1 (centres undefined),-,7,-,-,-,38,-,-,41%,
CC(=O)c1cc2c(cc1NC(=O)Cc1c(C)noc1C)OCO2,.,.,.,-,.,.,.,.,.,
CCOC(=O)c1ccccc1NC(=O)COC(=O)C1CCCC1,-,-,-,-,-,.,.,.,.,
O=C(NC1CCCCC1)C(c1ccncc1)N(Cc1ccc2c(c1)OCO2)C(=O)c1cnsn1 (centres undefined),-,7,-,-,-,65,-,-,72%,
CC(C)(C)c1ccc(C(=O)NCc2ccc(Cl)cc2)cc1,-,-,-,-,-,.,.,.,.,
O=C(CNC(=O)c1ccc2c(c1)OCCO2)N=Nc1c(O)[nH]c2ccccc12,-,-,-,-,-,.,.,.,.,
COC(=O)c1cccc(NC(=O)Nc2ccc(Cl)cc2)c1,-,7,-,-,-,44,-,-,-,
CN1CCN(S(=O)(=O)c2ccc(NC(=O)Nc3cccc(Cl)c3)cc2)CC1,-,11,-,-,-,62,-,65%,-,
CCCCn1c(N)c(N(CC)C(=O)c2cccs2)c(=O)[nH]c1=O,.,.,.,-,.,.,.,.,.,
CNc1ccc2c3c(cccc13)C(=O)N(C)C2=O,-,32,-,-,-,+,0.003,-,-,
Cn1c(C(=O)N2CCc3ccccc3C2)cc2oc3ccccc3c21,-,-,-,-,-,.,.,.,.,
COc1ccc(OCCNc2cc(N3CCCCC3)ccc2[N+](=O)[O-])cc1,-,-,-,-,-,.,.,.,.,
Cc1cc(Br)cc2c1NC(=O)C2(c1c(C)n(C)n(-c2ccccc2)c1=O)c1c(C)n(C)n(-c2ccccc2)c1=O,-,-,-,-,-,.,.,.,.,
CCC(C)Nc1nc(OC(C(F)(F)F)C(F)(F)F)nc(OC(C(F)(F)F)C(F)(F)F)n1 (centres undefined),-,7,-,-,-,92,-,102%,90%,
Cc1onc(-c2ccccc2)c1CNC(=O)Nc1cccc(Cl)c1,-,7,-,-,-,76,-,74%,79%,
COc1cccc(N2CCN(S(=O)(=O)c3cc4c(cc3C)N(C)CCO4)CC2)c1,-,-,-,-,-,.,.,.,.,
CCN(CC)c1ccc(Nc2nc(N3CCOCC3)c3ccccc3n2)cc1,-,8,-,-,-,112,-,117%,100%,KCNQ1 APC inh=-
COc1ccc(OC)c(NC(=O)Nc2c(O)ccc3ccccc23)c1,-,12,-,-,-,-,-,-,48.0%,
CCOC(=O)C1CCCN(C(=O)c2cc3cc(OC)c(OC)cc3[nH]2)C1 (centres undefined),-,-,-,-,-,.,.,.,.,
CC(=O)c1cccc(S(=O)(=O)N2CCC(c3nc4ccccc4[nH]3)CC2)c1,-,-,-,-,-,.,.,.,.,
N#Cc1ccc(S(=O)(=O)N2CCN(C(=O)[C@@H]3CCCN3C(=O)c3cccs3)CC2)cc1,.,.,.,-,.,.,.,.,.,
COc1ccc(NC(=S)Nc2cccc(Cl)c2)cc1OC,-,13,-,-,-,32,-,-,-,
O=C(NCCc1ccc(F)cc1)NC12CC3CC(CC(C3)C1)C2,-,-,-,-,-,.,.,.,.,
SMILES,KCNK9 inh,KCNQ1 block,hERG protect,KCNK3 inh,KCNQ1 act,KCNQ1 inh valid,CHO KCNQ1 ctr,KCNQ2 inh,KCNQ1 KCNE1 spec,others
NC(=O)c1ccccc1NC(=O)c1cccc(C(=O)Nc2ccccc2C(N)=O)n1,-,-,-,-,-,.,.,.,.,
CN(C)CC[C@@H](c1ccc(Cl)cc1)c1ccccn1,-,-,-,-,-,.,.,.,.,
Cc1nc(-c2ccc(S(=O)(=O)N3CCN(c4cccc(C)c4C)CC3)cc2)co1,-,6,-,-,-,74.0,-,103.7%,112.0%,
CC(NS(=O)(=O)c1ccc(Cl)c(Cl)c1)C(=O)OCC(=O)Nc1ccc2c(c1)OCO2 (centres undefined),-,6,-,-,-,-,-,62.3%,-,
Cc1ccnc(NC(=O)C(C)N2C(=O)c3ccccc3S2(=O)=O)c1 (centres undefined),-,-,-,-,-,.,.,.,.,
O=C(NCc1ccc2c(c1)OCO2)c1nc(Cn2cc(Br)cn2)no1,-,-,-,-,-,.,.,.,.,
Cc1cc(NC(=O)Cn2nc(C(=O)O)c3ccccc3c2=O)c([N+](=O)[O-])cc1C,-,-,-,-,-,.,.,.,.,
CC(Oc1cccc(Cl)c1)C(=O)Nc1ccccc1N1CCCCC1 (centres undefined),-7.8,9,-,-,-,116,-,84%,138%,KCNQ1 APC inh=-
O=C(NC1CCCCC1)C(c1ccco1)N(Cc1ccco1)C(=O)c1ccco1 (centres undefined),-,7,-,-,-,96,-,70%,112%,KCNQ1 APC inh=+
Cc1cc(NCC2CCCCC2)nc2ccccc12,-,7,-,-,-,68,-,-,66%,
CN1C2CCC1/C(=C/c1cccn1C)C(=O)/C2=C\c1cccn1C,-,17,-,-,-,+,0.14,-,-,
COC(=O)c1cc(NC(=O)Nc2cccc(Cl)c2)ccc1Cl,-,6,-,-,-,62,-,-,-,
CCCCNC(=S)N=Nc1c(O)n(Cc2ccccc2)c2ccccc12,-,-,-,-,-,.,.,.,.,
CCn1nc(NC(=O)c2ccccc2)c2cc3cccc(C)c3nc21,-,6,-,-,-,152,-,-,142%,KCNQ1 APC inh=-
CN(C)S(=O)(=O)c1cc(NC(=O)CSc2nn(-c3ccc(Cl)cc3)c(=S)s2)ccc1Cl,-,-,-,-,-,.,.,.,.,
COc1ccc(-c2cc(=NC(CC(C)C)C(=O)O)c3cc(C)ccc3o2)cc1 (centres undefined),-,9,-,-,-,70,-,-,54%,
CN(CC(=O)Nc1ccc(F)c(F)c1F)C(=O)c1ccc(=O)[nH]c1,-,-,-,-,-,.,.,.,.,
